NadD inh: inhibitors of Staphylococcus aureus NadD; purified NadD enzyme, colorimetric absorbance read-out; 360,000 tested, 0.78% active; inhibition, % at 20 µM; AID 602399; in the data active means inhibition above about 26%
Rin1-Abl PPI inh: inhibitors of human Rin1-Abl protein interaction | P00519+Q13671 | TR-FRET Rin1/Abl binding, biochemical | inhibition, % at 7.35 µM | 360,000 tested, 0.4% active | AID 588664; in the data active means inhibition above about 5%, passing the limit was not always enough
Xi reactivation: activators of X-chromosome reactivation in mouse fibroblasts; XiGFP mouse fibroblasts, % GFP-positive cells imaging, 3 d; cells co-treated with 5-aza-dC sensitizer; scaled so ellipticine positive control = 100%; activation, % at 7.58 µM; 360,000 tested, 0.055% active; AID 743238;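 active means mean normalized replicate activation at least 10% and every replicate at or above 10%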;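 further: 0% = median of on-plate neutral control wells and 100% = ellipticine 6 µM median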
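Material: XiGFP fibroblasts, SV40-immortalized; Buffer or medium: DMEM containing 5-aza-dC; Compound dosing: single point; Times: 3 days compound exposure.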
ABHD5 PLIN5 PPI: ABHD5-PLIN5 protein interaction inhibition; AID 602281; Split G. princeps luciferase complementation, luminescence, 4 h; inhibition, % at 4 µM; Q00G26+Q8WTS1; 360,000 tested, 0.78% active;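 active means inhibition above the mean inhibition across every tested compound plus 3 SD, cut at about 22% in these data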;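 further: 0% = DMSO only wells and the 100% control is not disclosed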
Target sequence (Q00G26 whole entry, looked up): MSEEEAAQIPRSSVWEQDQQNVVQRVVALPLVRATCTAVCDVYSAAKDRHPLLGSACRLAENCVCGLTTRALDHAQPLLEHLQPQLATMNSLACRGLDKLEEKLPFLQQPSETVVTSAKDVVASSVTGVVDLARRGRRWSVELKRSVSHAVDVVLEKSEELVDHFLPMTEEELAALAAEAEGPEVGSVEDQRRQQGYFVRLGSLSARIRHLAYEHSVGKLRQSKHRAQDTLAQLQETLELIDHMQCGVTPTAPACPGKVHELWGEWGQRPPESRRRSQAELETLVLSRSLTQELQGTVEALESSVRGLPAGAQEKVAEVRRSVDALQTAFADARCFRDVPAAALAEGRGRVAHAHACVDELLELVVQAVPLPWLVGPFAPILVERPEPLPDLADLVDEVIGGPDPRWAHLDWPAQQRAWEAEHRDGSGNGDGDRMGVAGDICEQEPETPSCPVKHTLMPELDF
Target sequence (Q8WTS1 whole entry, looked up): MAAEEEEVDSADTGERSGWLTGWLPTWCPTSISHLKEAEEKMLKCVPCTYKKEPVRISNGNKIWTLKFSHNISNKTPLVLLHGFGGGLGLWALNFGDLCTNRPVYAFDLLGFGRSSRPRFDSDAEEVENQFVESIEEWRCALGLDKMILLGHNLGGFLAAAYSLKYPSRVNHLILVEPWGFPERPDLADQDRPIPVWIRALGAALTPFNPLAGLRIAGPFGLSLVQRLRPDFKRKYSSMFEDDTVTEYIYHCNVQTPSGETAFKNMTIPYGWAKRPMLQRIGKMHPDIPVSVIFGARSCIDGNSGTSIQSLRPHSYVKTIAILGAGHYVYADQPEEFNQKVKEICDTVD
Rpn11 inh: Rpn11 (human) deubiquitinase inhibition | O00487 | human 26S proteasome, Ub4-pepOG fluorescence polarization; 20S core pre-blocked with epoxomicin | inhibition, % at 20 µM | 360,000 tested, 0.59% active | AID 588493;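 active means inhibition at 20 µM, scaled to each plate's controls, above about 33%, limit read from the data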
Rpn11 confirm: Rpn11 inhibition confirmation, single concentration; 1,900 tested, 29% active; shares compounds with Rpn11 inh; inhibition, % at 20 µM; purified human 26S proteasome, Ub4-pepOG fluorescence polarization; proteasome pretreated with epoxomicin; in the data active means inhibition above about 40%
MMP-2 inh: MMP-2 (human) inhibition counter-screen; shares compounds with Rpn11 inh; recombinant MMP-2, FRET peptide cleavage fluorescence; inhibition, % at 20 µM; 1,900 tested, 4% active; in the data active means inhibition above about 40%;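 further: human MMP-2 activated beforehand with APMA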
Thrombin inh: counter-screen for RPN11 inhibitors: inhibition of bovine thrombin; shares compounds with Rpn11 inh; bovine thrombin cleavage of Ub4-pepOG, fluorescence polarization; inhibition, % at 20 µM; 1,900 tested, 13% active;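 active means mean inhibition at least 40% at 20 µM, or signal 3 deviations below plate average, so some actives read negative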;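 further: plate controls were thrombin with DMSO for no effect and buffer wells lacking thrombin for full effect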
Rin1 Abl conf: confirmation of inhibitors of human Rin1-Abl interaction. inhibition, % at 7.35 µM. TR-FRET Rin1-Abl binding, purified proteins. shares compounds with Rin1-Abl PPI inh. 1,300 tested, 49% active. AID 602124
GFP quencher: GFP fluorescence interference artifact. inhibition, % at 6.75 µM. 1,300 tested, 8.5% active. shares compounds with Rin1-Abl PPI inh. AID 602125. inhibitors/quenchers counterscreen;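 further: ABL1-eGFP fusion protein alone without its partner RIN1-SBP; 0% = protein with vehicle and 100% = wells lacking protein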
ABHD5-PLIN5 conf: confirmation of human ABHD5-PLIN5 interaction inhibitors; biochemical ABHD5-PLIN5 interaction, luminescence; inhibition, % at 4 µM; 2,200 tested, 67% active; shares compounds with ABHD5 PLIN5 PPI; in the data active means inhibition above about 23%;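 further: 0% = DMSO vehicle wells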
HNF4 split-luc: counter-screen for ABHD5-PLIN5 inhibitors: HNF4 split-luciferase | shares compounds with ABHD5 PLIN5 PPI | HNF4 dimerization, luminescence, biochemical | inhibition, % at 4 µM | 2,200 tested, 77% active | AID 651674;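 active means mean inhibition across replicate wells exceeding the computed hit threshold, cut at about 13% in these data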;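 further: light from luciferase halves that rejoin when HNF4 fusion proteins dimerize; 0% = DMSO only wells and the 100% control is not given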
NadD conf: confirmation of Staphylococcus aureus NadD inhibitors | shares compounds with NadD inh | 2,000 tested, 13% active | AID 624309 | inhibition, % at 20 µM | purified S. aureus NadD, colorimetric enzyme assay; in the data active means inhibition mostly above about 42%, no sharp cut-off; inactive means mostly below about 42%
* marks the source's active call; other numbers are inactive results; / = no result shown. The list is not random: actives were taken first. Their share in the collection is about 1.9%. Unless noted, no stated cut-off is given here; in the data, active means inhibition above about 6.5%; inactive means the rest.

SMILES	NadD inh	Rin1-Abl PPI inh	Xi reactivation	ABHD5 PLIN5 PPI	Rpn11 inh	Rpn11 confirm	MMP-2 inh	Thrombin inh	NadD conf	others
COc1cc(/C=C2\SC(=S)N(NS(=O)(=O)c3ccc(C)cc3)C2=O)cc(OC)c1OC	8.3	-2.7	-0.2	-2.4	0.4	/	/	/	/
O=C(C[C@H]1CC[C@@H]2[C@H](COC[C@H](O)CN2S(=O)(=O)c2ccccc2)O1)NCCN1CCCC1	/	/	0.1	/	/	/	/	/	/
C[C@H]1CN([C@@H](C)CO)C(=O)c2cccc(NS(=O)(=O)c3ccccc3)c2O[C@@H]1CN(C)Cc1ccncc1	/	/	-0.7	/	/	/	/	/	/
COc1ccc(N=c2oc3c(OC)cccc3cc2C(=O)NCc2ccco2)cc1OC	-0.8	-7.3	/	3.9	25.1	/	/	/	/
CN(C)/N=C/C=C1\CCC/C(=C/c2cccs2)C1=O	-3.3	-2.7	0.0	29.9*	94.9*	32.9	-23.1	16.7	/	ABHD5-PLIN5 conf=25.2*;HNF4 split-luc=28.8*
COc1ccc(C2C(C#N)=C(N)Oc3cc(C)n(Cc4ccco4)c(=O)c32)cc1 (stereo not drawn)	7.1	1.9	/	32.1*	46.5*	23.4	-23.3	5.6	/	ABHD5-PLIN5 conf=66.3*;HNF4 split-luc=67.6*
COc1cc(/C=c2\sc3n(c2=O)C(c2ccccc2)C(c2ccccc2)=NN=3)ccc1O (stereo not drawn)	28.6*	-1.1	/	3.6	43.2*	23.1	20.0	18.8	50.9*
CCCc1nnc(NC(=O)CS(=O)(=O)c2ccc(C)cc2)s1	0.9	1.7	0.3	13.9	6.4	/	/	/	/
COc1cccc(-c2cnc3c(c2)C(=O)N([C@H](C)CO)C[C@H](C)[C@H](CN(C)Cc2ccc(C(=O)O)cc2)O3)c1	/	/	-0.2	/	/	/	/	/	/
C[C@H](CO)N1C[C@H](C)[C@@H](CN(C)C(=O)C2CCCCC2)Oc2ncc(-c3ccncc3)cc2C1=O	/	/	-0.7	/	/	/	/	/	/
Cn1c(-c2c(N)n(CCCc3ccccc3)c3nc4ccccc4nc23)nc2ccccc21	35.1*	-0.1	/	-5.6	44.5*	35.4	-7.0	22.7	10.3
O=C(Nc1ccc(Cl)cc1)/C(=C/c1cccc(O)c1)c1nc2ccccc2s1	17.0	-3.9	0.9	29.5*	46.0*	16.8	-8.2	9.2	/	ABHD5-PLIN5 conf=85.6*;HNF4 split-luc=61.0*
COC(=O)[C@@H]1OC(=O)[C@H]2O[C@@]23[C@@]1(C)CC[C@@H]1[C@@]2(C)C=CC(=O)OC(C)(C)[C@@H]2CC(=O)[C@]13C	-1.2	1.8	0.4	1.8	-3.9	/	/	/	/
CCN(CC)CCCN(C(=O)c1ccc(Br)cc1)c1nc(-c2ccc(OC)cc2)cs1	-3.5	-1.1	0.0	16.6	-22.4	/	/	/	/
COc1ccc(/C=c2/sc3n(c2=O)C(c2ccccc2OC)C2=C(N=3)c3ccccc3CC2)cc1O (stereo not drawn)	52.6*	0.5	/	-6.7	47.5*	24.5	23.4	0.2	26.9
COc1ccccc1N1CCN(Cc2cc(Br)c(O)c3ncccc23)CC1	8.0	9.7*	-0.2	25.1*	45.4*	30.9	33.9	-20.9	/	Rin1 Abl conf=0.3;GFP quencher=2.2;ABHD5-PLIN5 conf=14.1;HNF4 split-luc=13.8*
O=C(c1ccc2c(=O)n(Cc3ccc4c(c3)OCO4)c(=S)[nH]c2c1)N1CCCCC1	11.1	-0.7	/	-1.1	-1.0	/	/	/	/
CC(C)(C)OC(=O)[C@H](Cc1ccccc1)NC(=O)c1ncn2c1c(=O)[nH]c1ccc(Br)cc12	39.8*	0.9	0.0	-0.9	83.0*	-5.3	-32.9	-14.5	3.9
Cc1noc(C)c1NC(=O)N(C)C[C@@H]1Oc2ccc(NC(=O)C3CC3)cc2CC(=O)N([C@H](C)CO)C[C@H]1C	/	/	0.2	/	/	/	/	/	/
Cc1ccc(-n2c(=O)c3cc4c(=O)n(-c5ccc(C)c(C)c5)c(=O)c4c(C(=O)c4ccc(C(=O)O)cc4)c3c2=O)cc1C	33.9*	-0.4	-0.1	-8.0	109.2*	3.5	11.0	39.0	11.4
O=C(C[C@H]1C=C[C@H](NC(=O)c2ccncc2)[C@@H](CO)O1)NCc1ccncn1	/	/	0.3	/	/	/	/	/	/
Cc1ccc2oc(=O)c3cc(C(=O)NCCCN4CCCCCC4)sc3c2c1	37.0*	-6.9	0.1	16.6	55.7*	7.5	-3.9	-8.7	-8.0
CCOC(=O)C1=C(C)N=c2s/c(=C\c3ccc(O)c([N+](=O)[O-])c3)c(=O)n2C1c1ccccc1OC (stereo not drawn)	37.7*	-2.0	0.0	-11.1	40.3*	23.6	-20.6	-4.0	5.4
Cc1c(NC(=O)c2cccc(-c3cc4ccccc4oc3=O)c2)cccc1-c1nc2ncccc2o1	47.5*	-6.3	-0.1	-1.8	137.9*	109.5*	-27.4	0.5	4.5
O=C(CC1OC(=O)c2ccccc21)Nc1cc(Cl)ccc1N1CCCC1 (stereo not drawn)	31.8*	3.4	0.1	9.9	64.6*	62.1*	-6.5	-13.4	11.5
SMILES	NadD inh	Rin1-Abl PPI inh	Xi reactivation	ABHD5 PLIN5 PPI	Rpn11 inh	Rpn11 confirm	MMP-2 inh	Thrombin inh	NadD conf	others
O=C(Nc1nnc(N2CCCCCC2)s1)c1cc(-c2ccc(Br)cc2)on1	14.4	0.2	-0.2	-6.4	6.4	/	/	/	/
Cc1csc(SCC(=O)Nc2ccc(S(=O)(=O)N3CCCC3)cc2)n1	0.4	1.1	/	-2.4	1.8	/	/	/	/
CCOc1ccccc1NC(=O)C(OC(=O)c1ccc(NC(=O)CC#N)cc1)c1ccccc1 (stereo not drawn)	28.0*	-0.8	0.1	-15.5	45.3*	27.5	4.6	6.6	42.8
CCCNC(=O)N(C)C[C@@H]1Oc2cc(C#CCC(C)C)ccc2S(=O)(=O)N([C@@H](C)CO)C[C@H]1C	/	/	-1.3	/	/	/	/	/	/
CC(C)(C)c1ccc(-c2n[nH]c(=S)n2Cc2ccccc2)cc1	4.4	-1.2	0.3	-20.3	1.3	/	/	/	/
O=C1c2ccccc2C(=O)N1CCc1c(-c2ccccc2)[nH]c2ccccc12	0.8	-3.6	-0.1	1.8	-1.1	/	/	/	/
CO[C@H]1CN(C)C(=O)c2ccc(NC(=O)C3CCC3)cc2OC[C@H](C)N(C(=O)CN(C)C)C[C@@H]1C	/	/	-0.1	/	/	/	/	/	/
C[C@H](CO)N1C[C@H](C)[C@H](CN(C)C(=O)C2CCCCC2)OCCCC[C@H](C)Oc2ccc(NC(=O)NC3CCCCC3)cc2C1=O	/	/	0.0	/	/	/	/	/	/
C/C=C/c1ccc2c(c1)O[C@@H](CN(C)C(=O)Nc1ccc(C(F)(F)F)cc1)[C@H](C)CN([C@H](C)CO)S2(=O)=O	/	/	-0.6	/	/	/	/	/	/

Screens (PubChem BioAssay)
